Measured values reported in ChEMBL document CHEMBL1140883, “Synthesis and antitumor activity of novel amsacrine analogs: the critical role of the acridine moiety in determining their biological activity” (Bioorg Med Chem, 2009).
The source made the active and inactive calls. The rule behind the calls is not given here.

Legend:
[1] = test system: HL-60; assay: Cytotoxicity against human HL60 cells after 72 hrs by MTT assay; assay type: functional, cell-based; conditions: HL-60, 72 h
Method in brief: (§1)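 Cells kept in log phase at 37 °C, 5% CO2, in RPMI-1640 with 10% foetal calf serum. Seeded at 3–8 × 10^4 mL^-1 according to growth rate. Treated 72 h with increasing drug concentrations, final solvent 0.5%. MTT read-out as absorbance at 540 nm, expressed as % of untreated control. IC50 taken from dose–survival curves.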

[2] = test system: 2008; assay: Cytotoxicity against human 2008 cells after 72 hrs by MTT assay; assay type: functional, cell-based; conditions: Homo sapiens, 2008, 72 h; method in brief: as §1
[3] = test system: A-431; assay: Cytotoxicity against human A431 cells after 72 hrs by MTT assay; assay type: functional, cell-based; conditions: A-431, 72 h; method in brief: as §1
[4] = test system: A549; assay: Cytotoxicity against human A549 cells after 72 hrs by MTT assay; assay type: functional, cell-based; conditions: A549, 72 h
Method in brief: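 A549 cells kept in log phase at 37 °C, 5% CO2, in F-12 Ham's with 15% foetal calf serum, penicillin 50 units mL^-1 and streptomycin. Seeded at 3–8 × 10^4 mL^-1, then treated 72 h with increasing concentrations, final solvent 0.5%. MTT absorbance at 540 nm as % of untreated control. IC50 taken from dose–survival curves.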

[5] = test system: MCF7; assay: Cytotoxicity against human MCF7 cells after 72 hrs by MTT assay; assay type: functional, cell-based; conditions: MCF7, 72 h; method in brief: as §1
[6] = test system: Salmonidae; assay: Binding affinity to salmon testes DNA assessed as negative dichroic signal by linear dichroism experiment
Method in brief: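 Flow linear dichroism on salmon testes DNA at 1.5 × 10^-3 M in ETN buffer (10 mM Tris, 10 mM NaCl, 1 mM EDTA, pH 7). DNA orientation by shear gradient at 500–700 rpm. Spectra recorded at 25 °C at [drug]/[DNA] ratios of 0, 0.02, 0.04 and 0.08, each spectrum accumulated four times. DNA concentration from ε260 6600 M^-1 cm^-1.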

Row | SMILES | IC50 [1] [µM] | IC50 [2] [µM] | IC50 [3] [µM] | IC50 [4] [µM] | IC50 [5] [µM] | Activity [6]
1 | COc1cc(NS(C)(=O)=O)ccc1Nc1c2ccc(=O)oc2nc2c(OC)cccc12 | > 100 | > 100 | > 100 | 81.5 | > 100 | 
2 | COc1ccc2nc3oc(=O)ccc3c(Nc3ccc(NS(C)(=O)=O)cc3OC)c2c1 | 95.2 | > 100 | 85.7 | > 100 | > 100 | 
3 | COc1ccc2nc3oc(=O)ccc3c(Nc3ccc(NS(C)(=O)=O)cc3)c2c1 | 47.3 | 68.2 | 55.6 | > 100 | 60.6 | 
4 | COc1cccc2c(Nc3ccc(NS(C)(=O)=O)cc3)c3ccc(=O)oc3nc12 | > 100 | > 100 | > 100 | > 100 | > 100 | 
5 | COc1ccc2nc3oc(=O)ccc3c(Cl)c2c1 | > 100 | > 100 | 97 | > 100 | > 100 | 
6 | COc1cc(NS(C)(=O)=O)ccc1Nc1c2ccccc2nc2ccccc12 [AMSACRINE] | 1.15 | 4.31 | 5.89 | 3.52 | 5.13 | Active
7 | COc1ccc2c(Cl)c3ccc(=O)oc3nc2c1 | 60.3 | > 100 | > 100 | 53.4 | 50.1 | 
8 | COc1cc(NS(C)(=O)=O)ccc1Nc1c2ccccc2nc2oc(=O)ccc12 | > 100 | > 100 | > 100 | > 100 | > 100 | 
9 | COc1cccc2c(Cl)c3ccc(=O)oc3nc12 | 37.1 | 60.6 | 55.3 | 75.4 | 54.1 | 
10 | O=c1ccc2c(Cl)c3ccccc3nc2o1 | 39.5 | 52.6 | 54.3 | 62.9 | > 100 | 
11 | CS(=O)(=O)Nc1ccc(Nc2c3ccccc3nc3oc(=O)ccc23)cc1 | 92.1 | > 100 | 94.1 | > 100 | > 100 | 
12 | COc1ccc2c(Nc3ccc(NS(C)(=O)=O)cc3)c3ccc(=O)oc3nc2c1 | > 100 | > 100 | 92.7 | > 100 | > 100 | 
